Reference: ChEMBL document CHEMBL1629697, “Endocannabinoids inhibit the growth of free-living amoebae” (Antimicrob Agents Chemother, 2010)
Active and inactive are the calls of the source. The calls are words filed in the database; no cut-off is given here.

Tests used:
Hartmannella vermiformis [1] = assay: Antimicrobial activity against Hartmannella vermiformis assessed as growth inhibition at 10 ug/ml after 3 days by hemocytometer relative to control; type: functional; conditions: Vermamoeba vermiformis, 72 h, read-out: INH
Method in brief: (§1)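 Amoebae maintained at 30°C on E. coli lawns on nonnutrient agar, then axenic at 37°C in SCGYEM. Seeded day 0 at 2 × 10^5 cells/ml in SCGYEM with or without endocannabinoid, added in ethanol (0.05% final); vehicle controls contained ethanol. Tubes incubated slanted at 37°C; cell concentration counted daily by hemocytometer through day 3.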

Willaertia magna [2] = assay: Antimicrobial activity against Willaertia magna c2c Maky ATCC PTA-7824 assessed as growth inhibition at 10 ug/ml upto 3 days by hemocytometer; type: functional; method in brief: as §1
Hartmannella vermiformis [3] = assay: Antimicrobial activity against Hartmannella vermiformis assessed as decrease in viable cell concentration at 20 ug/ml after 3 days by hemocytometer; type: functional; conditions: Vermamoeba vermiformis; method in brief: as §1
Acanthamoeba castellanii [4] = assay: Antimicrobial activity against Acanthamoeba castellanii assessed as decrease in viable cell concentration at 20 ug/ml after 3 days by hemocytometer; type: functional, organism-based; method in brief: as §1
Acanthamoeba castellanii [5] = assay: Antimicrobial activity against Acanthamoeba castellanii assessed as growth inhibition at 5 ug/ml after 3 days by hemocytometer; type: functional, organism-based; method in brief: as §1
Hartmannella vermiformis [6] = assay: Antimicrobial activity against Hartmannella vermiformis assessed as growth inhibition at 2 ug/ml after 3 days by hemocytometer; type: functional; conditions: Vermamoeba vermiformis; method in brief: as §1
Willaertia magna [7] = assay: Antimicrobial activity against Willaertia magna c2c Maky ATCC PTA-7824 assessed as growth inhibition at 2 ug/ml after 3 days by hemocytometer; type: functional; method in brief: as §1
Willaertia magna [8] = assay: Antimicrobial activity against Willaertia magna c2c Maky ATCC PTA-7824 assessed as growth inhibition at 10 ug/ml after 3 days by hemocytometer relative to control; type: functional; conditions: c2c Maky ATCC PTA-7824, 72 h, read-out: INH; method in brief: as §1
Acanthamoeba castellanii [9] = assay: Antimicrobial activity against Acanthamoeba castellanii after 3 days by hemocytometer; type: functional, organism-based; conditions: 72 h; method in brief: as §1
Acanthamoeba castellanii [10] = assay: Antimicrobial activity against Acanthamoeba castellanii assessed as growth inhibition at 10 ug/ml after 3 days by hemocytometer relative to control; type: functional; conditions: 72 h; method in brief: as §1
Hartmannella vermiformis [11] = assay: Antimicrobial activity against Hartmannella vermiformis assessed as growth inhibition at 10 ug/ml upto 3 days by hemocytometer; type: functional; conditions: Vermamoeba vermiformis; method in brief: as §1
Acanthamoeba castellanii [12] = assay: Antimicrobial activity against Acanthamoeba castellanii assessed as growth inhibition at 10 ug/ml upto 3 days by hemocytometer; type: functional, organism-based; method in brief: as §1
Willaertia magna [13] = assay: Antimicrobial activity against Willaertia magna c2c Maky ATCC PTA-7824 assessed as growth inhibition at 5 ug/ml after 3 days by hemocytometer; type: functional; method in brief: as §1
Willaertia magna [14] = assay: Antimicrobial activity against Willaertia magna c2c Maky ATCC PTA-7824 after 3 days by hemocytometer; type: functional; conditions: c2c Maky ATCC PTA-7824, 72 h; method in brief: as §1
Hartmannella vermiformis [15] = assay: Antimicrobial activity against Hartmannella vermiformis after 3 days by hemocytometer; type: functional; conditions: Vermamoeba vermiformis, 72 h; method in brief: as §1
Acanthamoeba castellanii [16] = assay: Antimicrobial activity against Acanthamoeba castellanii assessed as growth inhibition at 2 ug/ml after 3 days by hemocytometer; type: functional, organism-based; method in brief: as §1
Hartmannella vermiformis [17] = assay: Antimicrobial activity against Hartmannella vermiformis assessed as growth inhibition at 5 ug/ml after 3 days by hemocytometer; type: functional; conditions: Vermamoeba vermiformis; method in brief: as §1
Willaertia magna [18] = assay: Antimicrobial activity against Willaertia magna c2c Maky ATCC PTA-7824 assessed as decrease in viable cell concentration at 20 ug/ml after 3 days by hemocytometer; type: functional; method in brief: as §1

## CCCCC/C=C\C/C=C\C/C=C\C/C=C\CCCC(=O)NCCO [ANANDAMIDE]
Hartmannella vermiformis [1]
  inhibition at 10 µg/mL: 96%
Willaertia magna [2]
  inhibition: Active
Hartmannella vermiformis [3]
  inhibition: Active
Acanthamoeba castellanii [4]
  inhibition: Active
Acanthamoeba castellanii [5]
  inhibition: Active
Hartmannella vermiformis [6]
  inhibition: Active
Willaertia magna [7]
  inhibition: Active
Willaertia magna [8]
  inhibition at 10 µg/mL: 58%
Acanthamoeba castellanii [9]
  IC50: 17 µM
Acanthamoeba castellanii [10]
  inhibition at 10 µg/mL: 68%
Hartmannella vermiformis [11]
  inhibition: Active
Acanthamoeba castellanii [12]
  inhibition: Active
Willaertia magna [13]
  inhibition: Active
Willaertia magna [14]
  IC50: 20 µM
Hartmannella vermiformis [15]
  IC50: 14 µM
Acanthamoeba castellanii [16]
  inhibition: Active
Hartmannella vermiformis [17]
  inhibition: Active
Willaertia magna [18]
  inhibition: Active
